In ChEMBL document CHEMBL1122230, “Quantitative aspects of the receptor binding of cytokinin agonists and antagonists” (J Med Chem, 1983):

tested on: Nicotiana tabacum; assay: Concentration at which 50% of maximum response of callus yield derived from Nicotiana tabacum var is obtained; assay type: functional
In short: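 Three Nicotiana tabacum callus pieces of ca. 10 mg fresh weight were placed per culture. E50 is the concentration giving 50% of maximal callus yield.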

SMILES | Log 1/E50
Cc1nc(Nc2cccc(Cl)c2)c2cc[nH]c2n1 | -0.66
Cc1nc(Nc2cccc(Br)c2)c2cc[nH]c2n1 | -0.8
CCOCCNc1[nH]c(C)nc2nccc1-2 | -1.37
CCCCCNc1[nH]c(C)nc2nccc1-2 | -0.72
CCCCC(CC)CNc1[nH]c(C)nc2nccc1-2 (stereo unspecified) | -0.84
Cc1nc(NCc2ccccc2)c2cc[nH]c2n1 [ROLODINE] | -0.72
Cc1nc(Nc2cccc(I)c2)c2cc[nH]c2n1 | -0.73
Cc1cccc(Nc2[nH]c(C)nc3nccc2-3)c1 | -1.12
Cc1nc(NCCc2ccccc2)c2cc[nH]c2n1 | -1.37
CC(C)=CCNc1[nH]c(C)nc2nccc1-2 | 0.08

tested on: Nicotiana tabacum; assay: Inhibition of 50% growth of tobacco callus derived from Nicotiana tabacum var on medium with 0.05 uM kinetin but without anti-cytokinin; NR=not reached to the maximum growth within the concentration range tested; assay type: functional, organism-based
In short: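 Basal medium with 0.05 μM kinetin plus the test compound at a series of concentrations, pH 5.6 (1 N NaOH), autoclaved at 1.0 kg/cm² for 15 min. Three tobacco callus pieces of ca. 10 mg fresh weight were used per culture. I50 is the concentration giving 50% of the callus growth seen on kinetin medium without anticytokinin.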

SMILES | Log 1/I50
Cc1nc(NCCO)c2cc[nH]c2n1 | Not reached
